According to ChEMBL document CHEMBL4033657, “N-Aryl-N'-ethyleneaminothioureas effectively inhibit acetylcholinesterase 1 from disease-transmitting mosquitoes” (Eur J Med Chem, 2017):
Activity calls are given as the source filed them. The rule behind the calls is not given here.

Experiments:
[1] = test system: Aedes aegypti; test: Inhibition of recombinant full length Aedes aegypti AChE1 expressed in baculovirus-infected Sf9 insect cells at 1 mM using acetylthiocholine iodide as substrate measured over 60 secs by Ellman's method
Procedure, shortened: (§1)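 Secreted, non-purified recombinant enzyme in growth medium, tested as enzyme source. Ellman assay at 30 °C in 0.1 M phosphate buffer pH 7.4 with 0.2 mM DTNB and 1 mM acetylthiocholine iodide; A412 followed over 60 s. Compound (100 mM DMSO stock) tested at eight concentrations, maximum 1 mM. Activity set relative to eight uninhibited controls per plate; IC50 from three-parameter variable-slope fit; 2-3 independent replicates.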

[2] = biological target: Acetylcholinesterase (Anopheles gambiae) (UniProt Q869C3); test: Inhibition of recombinant full length Anopheles gambiae AChE1 expressed in baculovirus-infected Sf9 insect cells at 1 mM using acetylthiocholine iodide as substrate measured over 60 secs by Ellman's method; procedure, shortened: as §1
[3] = biological target: T1, Acetylcholinesterase (Homo sapiens, UniProt P22303); test: Inhibition of recombinant human AChE expressed in HEK293F cells up to 1 mM using acetylthiocholine iodide as substrate measured over 60 secs by Ellman's method; conditions: HEK293; procedure, shortened: as §1
[4] = test system: Acetylcholinesterase (Anopheles gambiae), Q869C3 [G122S]; test: Inhibition of recombinant full length Anopheles gambiae AChE1 G122S mutant expressed in baculovirus-infected Sf9 insect cells up to 1 mM using acetylthiocholine iodide as substrate measured over 60 secs by Ellman's method; procedure, shortened: as §1
[5] = biological target: T2, Acetylcholinesterase (Anopheles gambiae, UniProt Q869C3); test: Inhibition of recombinant full length Anopheles gambiae AChE1 expressed in baculovirus-infected Sf9 insect cells using acetylthiocholine iodide as substrate measured over 60 secs by Ellman's method
[6] = biological target: T1, Acetylcholinesterase; test: Inhibition of recombinant human AChE expressed in HEK293F cells using acetylthiocholine iodide as substrate measured over 60 secs by Ellman's method; design: species or system HEK293
[7] = test system: Anopheles gambiae; test: Insecticidal activity against five days old adult Anopheles gambiae Kisumu assessed as mortality at 10 mM applied topically on upper part of pronotum after 48 hrs (reference value: 14 to 22%); type: functional; conditions: topical
[8] = test system: Aedes aegypti; test: Insecticidal activity against 3rd instar larvae of Aedes aegypti Mombasa assessed as mortality at 50 uM administered via de-chlorinated tap water after 48 hrs (reference value: 0 to 4%); type: functional
[9] = test system: Aedes aegypti; test: Insecticidal activity against five days old adult Aedes aegypti Mombasa assessed as mortality at 2 mM applied topically on upper part of pronotum after 48 hrs (reference value: 3 to 12%); type: functional; conditions: topical
[10] = test system: Anopheles gambiae; test: Insecticidal activity against five days old adult Anopheles gambiae Kisumu assessed as mortality at 0.2 nmol applied topically on upper part of pronotum after 24 hrs; type: functional
[11] = test system: Anopheles gambiae; test: Insecticidal activity against five days old adult Anopheles gambiae Kisumu assessed as mortality at 2 mM applied topically on upper part of pronotum after 48 hrs (reference value: 13 to 38%); type: functional; conditions: topical
[12] = test system: Aedes aegypti; test: Insecticidal activity against five days old adult Aedes aegypti Mombasa assessed as mortality at 10 nmol applied topically on upper part of pronotum after 24 hrs; type: functional
[13] = test system: Anopheles gambiae; test: Insecticidal activity against five days old adult Anopheles gambiae Kisumu assessed as mortality at 10 nmol applied topically on upper part of pronotum after 24 hrs; type: functional
[14] = test system: Anopheles gambiae; test: Insecticidal activity against 3rd instar larvae of Anopheles gambiae Kisumu assessed as mortality at 500 uM administered via de-chlorinated tap water after 24 hrs; type: functional
Procedure, shortened: (§2)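 Kenyan strains were reared at 27-28 °C, about 80% humidity, 12/12 h light. Per compound and concentration, 25 third-instar larvae were placed in 100 ml de-chlorinated water containing the compound and kept under insectary conditions. The negative control was plain water; the positive control was propoxur at 25 µM. Mortality was scored at 24 h; 75 treated and 50 control larvae in total.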

[15] = test system: Anopheles gambiae; test: Insecticidal activity against five days old adult Anopheles gambiae Kisumu assessed as mortality at 2 mM applied topically on upper part of pronotum after 24 hrs (reference value: 3 to 17%); type: functional; conditions: topical
[16] = test system: Aedes aegypti; test: Insecticidal activity against 3rd instar larvae of Aedes aegypti Mombasa assessed as mortality at 50 uM administered via de-chlorinated tap water after 24 hrs; type: functional; procedure, shortened: as §2
[17] = test system: Anopheles gambiae; test: Insecticidal activity against five days old adult Anopheles gambiae Kisumu assessed as mortality at 100 mM applied topically on upper part of pronotum after 48 hrs (reference value: 15 to 24%); type: functional; conditions: topical
[18] = test system: Aedes aegypti; test: Insecticidal activity against five days old adult Aedes aegypti Mombasa assessed as mortality at 10 mM applied topically on upper part of pronotum after 24 hrs (reference value: 3 to 15%); type: functional; conditions: topical
[19] = test system: Anopheles gambiae; test: Insecticidal activity against 3rd instar larvae of Anopheles gambiae Kisumu assessed as mortality at 50 uM administered via de-chlorinated tap water after 48 hrs; type: functional
[20] = test system: Anopheles gambiae; test: Insecticidal activity against five days old adult Anopheles gambiae Kisumu assessed as mortality at 100 mM applied topically on upper part of pronotum after 24 hrs (reference value: 9 to 10%); type: functional; conditions: topical
[21] = test system: Aedes aegypti; test: Insecticidal activity against 3rd instar larvae of Aedes aegypti Mombasa assessed as mortality at 500 uM administered via de-chlorinated tap water after 48 hrs (reference value: 0 to 2%); type: functional
[22] = test system: Aedes aegypti; test: Insecticidal activity against five days old adult Aedes aegypti Mombasa assessed as mortality at 100 mM applied topically on upper part of pronotum after 48 hrs (reference value: 7 to 8%); type: functional; conditions: topical
[23] = test system: Aedes aegypti; test: Insecticidal activity against five days old adult Aedes aegypti Mombasa assessed as mortality at 10 mM applied topically on upper part of pronotum after 48 hrs (reference value: 3 to 15%); type: functional; conditions: topical
[24] = test system: Anopheles gambiae; test: Insecticidal activity against 3rd instar larvae of Anopheles gambiae Kisumu assessed as mortality at 500 uM administered via de-chlorinated tap water after 48 hrs; type: functional
[25] = test system: Aedes aegypti; test: Insecticidal activity against five days old adult Aedes aegypti Mombasa assessed as mortality at 0.2 nmol applied topically on upper part of pronotum after 24 hrs; type: functional
[26] = test system: Anopheles gambiae; test: Insecticidal activity against 3rd instar larvae of Anopheles gambiae Kisumu assessed as mortality at 50 uM administered via de-chlorinated tap water after 24 hrs; type: functional; procedure, shortened: as §2
[27] = test system: Aedes aegypti; test: Insecticidal activity against five days old adult Aedes aegypti Mombasa assessed as mortality at 1 nmol applied topically on upper part of pronotum after 24 hrs; type: functional
[28] = test system: Aedes aegypti; test: Insecticidal activity against five days old adult Aedes aegypti Mombasa assessed as mortality at 100 mM applied topically on upper part of pronotum after 24 hrs (reference value: 3%); type: functional; conditions: topical
[29] = test system: Aedes aegypti; test: Insecticidal activity against five days old adult Aedes aegypti Mombasa assessed as mortality at 2 mM applied topically on upper part of pronotum after 24 hrs (reference value: 2 to 10%); type: functional; conditions: topical
[30] = biological target: Acetylcholinesterase (Anopheles gambiae, UniProt Q869C3, G122S); test: Inhibition of recombinant full length Anopheles gambiae AChE1 G122S mutant expressed in baculovirus-infected Sf9 insect cells using acetylthiocholine iodide as substrate measured over 60 secs by Ellman's method
[31] = test system: Anopheles gambiae; test: Insecticidal activity against five days old adult Anopheles gambiae Kisumu assessed as mortality at 10 mM applied topically on upper part of pronotum after 24 hrs (reference value: 8 to 16%); type: functional; conditions: topical
[32] = test system: Aedes aegypti; test: Insecticidal activity against 3rd instar larvae of Aedes aegypti Mombasa assessed as mortality at 500 uM administered via de-chlorinated tap water after 24 hrs; type: functional; procedure, shortened: as §2
[33] = Inhibition of recombinant full length Aedes aegypti AChE1 expressed in baculovirus-infected Sf9 insect cells using acetylthiocholine iodide as substrate measured over 60 secs by Ellman's method; procedure, shortened: as §1
[34] = test system: Anopheles gambiae; test: Insecticidal activity against five days old adult Anopheles gambiae Kisumu assessed as mortality at 1 nmol applied topically on upper part of pronotum after 24 hrs; type: functional
[35] = test system: Anopheles gambiae; test: Insecticidal activity against five days old adult Anopheles gambiae Kisumu assessed as mortality at 0.01 nmol applied topically on upper part of pronotum after 24 hrs; type: functional
[36] = test system: Anopheles gambiae; test: Insecticidal activity against 3rd instar larvae of Anopheles gambiae Kisumu assessed as mortality at 300 uM administered via de-chlorinated tap water after 24 hrs; type: functional; procedure, shortened: as §2
[37] = test system: Aedes aegypti; test: Insecticidal activity against 3rd instar larvae of Aedes aegypti Mombasa assessed as mortality at 300 uM administered via de-chlorinated tap water after 48 hrs (reference value: 0%); type: functional
[38] = test system: Anopheles gambiae; test: Insecticidal activity against 3rd instar larvae of Anopheles gambiae Kisumu assessed as mortality at 300 uM administered via de-chlorinated tap water after 48 hrs; type: functional
[39] = biological target: T2, Acetylcholinesterase; test: Inhibition of AChE1 in Anopheles gambiae head extract using acetylthiocholine iodide as substrate measured over 60 secs by Ellman's method
[40] = Selectivity ratio of IC50 for recombinant human AChE expressed in HEK293F cells to IC50 for recombinant full length Anopheles gambiae AChE1 expressed in baculovirus-infected Sf9 insect cells
Procedure, shortened: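 Ratio of the hAChE IC50 divided by the higher of the AgAChE1 or AaAChE1 IC50. Each IC50 came from an Ellman assay (1 mM acetylthiocholine, 0.2 mM DTNB, pH 7.4, 30 °C) with eight concentrations up to 1 mM, using 2-3 replicates.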

[41] = test system: Aedes aegypti; test: Insecticidal activity against 3rd instar larvae of Aedes aegypti Mombasa assessed as mortality at 300 uM administered via de-chlorinated tap water after 24 hrs; type: functional; procedure, shortened: as §2
[42] = biological target: T2, Acetylcholinesterase; test: Inhibition of AChE1 in Anopheles gambiae body extract using acetylthiocholine iodide as substrate measured over 60 secs by Ellman's method
[43] = test system: Anopheles gambiae; test: Insecticidal activity against five days old adult Anopheles gambiae Kisumu assessed as mortality at 0.1 mM applied topically on upper part of pronotum after 24 hrs (reference value: 0%); type: functional; conditions: topical

SMILES | IC50 [5] [µM] | IC50 [6] [µM] | mortality at 10000 µM [7] [%] | mortality at 50 µM [8] [%] | mortality at 2000 µM [9] [%] | mortality [10] [%] | mortality at 500 µM [14] [%] | mortality at 2000 µM [15] [%] | mortality at 50 µM [16] [%] | mortality at 10000 µM [18] [%] | mortality at 50 µM [19] [%] | mortality at 500 µM [21] [%] | mortality at 10000 µM [23] [%] | mortality at 500 µM [24] [%] | mortality [25] [%] | mortality at 50 µM [26] [%] | mortality [27] [%] | mortality at 2000 µM [29] [%] | IC50 [30] [µM] | mortality at 10000 µM [31] [%] | other results
S=C(NCCN1CCOCC1)Nc1ccc(Cl)cc1 | – | – | – | – | – | – | – | – | – | – | – | – | – | – | – | – | – | – | – | – | inhibition [1]: inactive; inhibition [2]: inactive; inhibition [3]: inactive; inhibition [4]: inactive
COc1ccc(NC(=S)NCCN(C)C)cc1 | > 200 | > 200 | 50 | 5 | 11 | 0 | 3 | 17 | 4 | 12 | 5 | 3 | 21 | 16 | 1 | 4 | 0 | 11 | > 200 | 43 | mortality at 2000 µM [11]: 36%; mortality [12]: 12%; mortality [13]: 55%; mortality at 100000 µM [17]: 67%; mortality at 100000 µM [20]: 59%; mortality at 100000 µM [22]: 17%; mortality at 100000 µM [28]: 12%; mortality at 500 µM [32]: 1%; IC50 [33]: > 200 µM; mortality [34]: 32%
COc1ccc(NC(=S)NCCN2CCOCC2)cc1Cl | 0.12 | 14 | 77 | 13 | 5 | 22 | 100 | 22 | 8 | 3 | 3 | 100 | 10 | 100 | 5 | 1 | 0 | 5 | 84 | 72 | mortality [35]: 0%; mortality at 300 µM [36]: 100%; mortality at 300 µM [37]: 80%; mortality at 300 µM [38]: 100%; IC50 [39]: 0.19 µM; Ratio IC50 [40]: 117; mortality at 300 µM [41]: 64%; mortality at 500 µM [32]: 97%; IC50 [33]: 0.09 µM; IC50 [42]: 0.15 µM; mortality at 100 µM [43]: 0%; mortality [34]: 70%
